This note sets out measurements from ChEMBL document CHEMBL1149652, “Synthesis and structure-activity relationship study of cytotoxic germanicane- and lupane-type 3beta-O-monodesmosidic saponins starting from betulin” (Bioorg Med Chem, 2007).

In one assay the test system is A549. In words: Cytotoxicity against human A549 cells assessed as cell viability after 48 hrs. It is filed as functional, cell-based. The following applies: A549, 48 h. Summed up: (§1)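 Cells from ATCC grown in MEM with Earle's salts, L-glutamine, 10% FBS, vitamins, essential amino acids, sodium pyruvate, penicillin/streptomycin, 37 °C, 5% CO2. Exponentially growing cells seeded at 5 × 10^3 per well, adhered 16 h, then exposed 48 h to increasing concentrations from DMSO stocks (final DMSO 0.5% v/v). Resazurin fluorescence read (ex 530/em 590 nm), blank-subtracted, expressed as survival versus control wells. IC50 given as mean ± standard deviation, three experiments in triplicate.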

For another assay, the system named is DLD-1. In words: Cytotoxicity against human DLD1 cells assessed as cell viability after 48 hrs. Format: functional, cell-based. The note with it: DLD-1, 48 h. Summed up:
as §1

Assay [1] can be described thus: Cytotoxicity against human WS1 cells assessed as cell viability after 48 hrs. The following applies: WS1, 48 h. Format: cell-based. The procedure, abridged:
as §1

Take `C=C(C)[C@@H]1CC[C@]2(CO)CC[C@]3(C)[C@H](CC[C@@H]4[C@@]5(C)CC[C@H](O[C@H]6O[C@H](CO)[C@@H](O)[C@H](O)[C@@H]6O)C(C)(C)[C@@H]5CC[C@]43C)[C@@H]12`: the IC50 with A549 turned out to be 7.3 µM; in the assay with DLD-1, 10.1 µM; in assay [1], 5.1 µM.
As to `C=C(C)[C@@H]1CC[C@]2(C(=O)O)CC[C@]3(C)[C@H](CC[C@@H]4[C@@]5(C)CC[C@H](O[C@@H]6O[C@H](CO)[C@@H](O)[C@H](O)[C@H]6O)C(C)(C)[C@@H]5CC[C@]43C)[C@@H]12`, the IC50 with A549 was above 75 µM.
On to `C=C(C)[C@@H]1CC[C@]2(C(=O)O)CC[C@]3(C)[C@H](CC[C@@H]4[C@@]5(C)CC[C@H](O[C@H]6O[C@H](CO)[C@@H](O)[C@H](O)[C@@H]6O)C(C)(C)[C@@H]5CC[C@]43C)[C@@H]12`, for which the IC50 with A549 was determined as 34 µM; in the assay on DLD-1 it was 15 µM; in assay [1] it was 13 µM.
For `CC1(C)CC[C@]23CC[C@]4(C)[C@H](CC[C@@H]5[C@@]6(C)CC[C@H](O[C@H]7OC[C@H](O)[C@H](O)[C@H]7O)C(C)(C)[C@@H]6CC[C@]54C)[C@H]2[C@@H]1OC3`, in that order: above 75 µM, above 75 µM and above 75 µM.
In the case of `CC1(C)CC[C@]23CC[C@]4(C)[C@H](CC[C@@H]5[C@@]6(C)CC[C@H](O[C@@H]7OC[C@@H](O)[C@H](O)[C@H]7O)C(C)(C)[C@@H]6CC[C@]54C)[C@H]2[C@@H]1OC3`, the half-inhibitory concentration (IC50) (with A549; in the assay with DLD-1; in assay [1]) was above 75 µM throughout.
Regarding `CC1(C)CC[C@]23CC[C@]4(C)[C@H](CC[C@@H]5[C@@]6(C)CC[C@H](O[C@@H]7O[C@H](CO)[C@H](O)[C@H](O)[C@H]7O)C(C)(C)[C@@H]6CC[C@]54C)[C@H]2[C@@H]1OC3=O`, the IC50 (with A549; in the assay on DLD-1; in assay [1]) was above 75 µM each time.
With `CC1(C)CC[C@]23CC[C@]4(C)[C@H](CC[C@@H]5[C@@]6(C)CC[C@H](O[C@@H]7OC[C@@H](O)[C@H](O)[C@H]7O)C(C)(C)[C@@H]6CC[C@]54C)[C@H]2[C@@H]1OC3=O`, the half-maximal inhibitory concentration (IC50) (with A549; with DLD-1; in assay [1]) was above 75 µM each time.
On to `CC1(C)CC[C@]23CC[C@]4(C)[C@H](CC[C@@H]5[C@@]6(C)CC[C@H](O[C@@H]7O[C@H](CO)[C@H](O)[C@H](O)[C@H]7O)C(C)(C)[C@@H]6CC[C@]54C)[C@H]2[C@@H]1OC3`, for which the IC50 was 30 µM with A549, 40 µM in the assay on DLD-1 and 30 µM in assay [1].
As to `CC1(C)CC[C@]23CC[C@]4(C)[C@H](CC[C@@H]5[C@@]6(C)CC[C@H](O[C@H]7O[C@H](CO)[C@@H](O)[C@H](O)[C@@H]7O)C(C)(C)[C@@H]6CC[C@]54C)[C@H]2[C@@H]1OC3=O`, the concentration for half-maximal inhibition (IC50) (with A549; in the assay on DLD-1; in assay [1]) was above 75 µM in each case.
On to `C=C(C)[C@@H]1CC[C@]2(C(=O)O)CC[C@]3(C)[C@H](CC[C@@H]4[C@@]5(C)CC[C@H](OC(C)=O)C(C)(C)[C@@H]5CC[C@]43C)[C@@H]12`, for which the IC50 amounted to 18 µM in the assay with A549, 20 µM in the assay with DLD-1 and 57 µM in assay [1].
In the same order, the values of `C=C(C)[C@@H]1CC[C@]2(C(=O)O)CC[C@]3(C)[C@H](CC[C@@H]4[C@@]5(C)CC[C@H](O[C@@H]6O[C@H](CO)[C@H](O)[C@H](O)[C@H]6O)C(C)(C)[C@@H]5CC[C@]43C)[C@@H]12` are above 75 µM, above 75 µM and above 75 µM.
For `C=C(C)[C@@H]1CC[C@]2(C(=O)O)CC[C@]3(C)[C@H](CC[C@@H]4[C@@]5(C)CC[C@H](O[C@@H]6OC[C@@H](O)[C@H](O)[C@H]6O)C(C)(C)[C@@H]5CC[C@]43C)[C@@H]12`, the figures for the half-inhibitory concentration (IC50) (in the assay on A549; in the assay with DLD-1; in assay [1]) were 15 µM, 18 µM and 20 µM, respectively.
Consider `CC1(C)CC[C@]23CC[C@]4(C)[C@H](CC[C@@H]5[C@@]6(C)CC[C@H](O[C@@H]7O[C@H](CO)[C@@H](O)[C@H](O)[C@H]7O)C(C)(C)[C@@H]6CC[C@]54C)[C@H]2[C@@H]1OC3=O`, for which the half-inhibitory concentration (IC50) (in the assay on A549; in the assay on DLD-1; in assay [1]) was above 75 µM each time.
Take `C[C@@H]1O[C@H](O[C@H]2CC[C@]3(C)[C@H]4CC[C@@H]5[C@H]6[C@@H]7OC(=O)[C@@]6(CCC7(C)C)CC[C@@]5(C)[C@]4(C)CC[C@H]3C2(C)C)[C@@H](O)[C@@H](O)[C@@H]1O`: the IC50 (with A549; in the assay with DLD-1; in assay [1]) was above 75 µM in each case.
For `C=C(C)[C@@H]1CC[C@]2(CO)CC[C@]3(C)[C@H](CC[C@@H]4[C@@]5(C)CC[C@H](O[C@@H]6O[C@H](CO)[C@@H](O)[C@H](O)[C@H]6O)C(C)(C)[C@@H]5CC[C@]43C)[C@@H]12`, the IC50 (in the assay with A549; in the assay with DLD-1; in assay [1]) was above 75 µM throughout.
As to `C=C(C)[C@@H]1CC[C@]2(CO)CC[C@]3(C)[C@H](CC[C@@H]4[C@@]5(C)CC[C@H](O[C@@H]6O[C@H](CO)[C@H](O)[C@H](O)[C@H]6O)C(C)(C)[C@@H]5CC[C@]43C)[C@@H]12`, the half-maximal inhibitory concentration (IC50) (with A549; with DLD-1; in assay [1]) was above 75 µM throughout.
Regarding `C=C(C)[C@@H]1CC[C@]2(CO)CC[C@]3(C)[C@H](CC[C@@H]4[C@@]5(C)CC[C@H](O[C@@H]6OC[C@@H](O)[C@H](O)[C@H]6O)C(C)(C)[C@@H]5CC[C@]43C)[C@@H]12`, the IC50 (with A549; in the assay on DLD-1; in assay [1]) was above 75 µM throughout.
In the case of `CC1(C)CC[C@]23CC[C@]4(C)[C@H](CC[C@@H]5[C@@]6(C)CC[C@H](O[C@@H]7O[C@H](CO)[C@@H](O)[C@H](O)[C@H]7O)C(C)(C)[C@@H]6CC[C@]54C)[C@H]2[C@@H]1OC3`, the IC50 is 31 µM in the assay with A549, 40 µM in the assay with DLD-1 and 40 µM in assay [1].
With `C[C@@H]1O[C@H](O[C@H]2CC[C@]3(C)[C@H]4CC[C@@H]5[C@H]6[C@@H]7OC[C@@]6(CCC7(C)C)CC[C@@]5(C)[C@]4(C)CC[C@H]3C2(C)C)[C@@H](O)[C@@H](O)[C@@H]1O`, the concentration for half-maximal inhibition (IC50) (in the assay on A549; with DLD-1; in assay [1]) was above 75 µM throughout.
On to `CC1(C)CC[C@]23CC[C@]4(C)[C@H](CC[C@@H]5[C@@]6(C)CC[C@H](O[C@H]7OC[C@H](O)[C@H](O)[C@H]7O)C(C)(C)[C@@H]6CC[C@]54C)[C@H]2[C@@H]1OC3=O`, for which the IC50 (in the assay with A549; in the assay on DLD-1; in assay [1]) was above 75 µM throughout.
In the case of `CC1(C)CC[C@]23CC[C@]4(C)[C@H](CC[C@@H]5[C@@]6(C)CC[C@H](O[C@H]7O[C@H](CO)[C@@H](O)[C@H](O)[C@@H]7O)C(C)(C)[C@@H]6CC[C@]54C)[C@H]2[C@@H]1OC3`, the IC50 (in the assay on A549; in the assay with DLD-1; in assay [1]) was above 75 µM in each case.
As to `CC1(C)CC[C@]23CC[C@]4(C)[C@H](CC[C@@H]5[C@@]6(C)CC[C@H](O)C(C)(C)[C@@H]6CC[C@]54C)[C@H]2[C@H]1OC3=O`, the IC50 (with A549; with DLD-1; in assay [1]) was above 75 µM in each case.
As for `CC1(C)CC[C@]23CC[C@]4(C)[C@H](CC[C@@H]5[C@@]6(C)CC[C@H](O)C(C)(C)[C@@H]6CC[C@]54C)[C@H]2[C@H]1OC3` [ALLOBETULIN], the IC50 (in the assay on A549; with DLD-1; in assay [1]) was above 75 µM each time.

As a reminder, the IC50 is the concentration that gives 50% inhibition.
